ChEMBL document CHEMBL3826935, “Synthesis and Pharmacology of (Pyridin-2-yl)methanol Derivatives as Novel and Selective Transient Receptor Potential Vanilloid 3 Antagonists” (J Med Chem, 2016)

Experiments:
[1] = Total plasma clearance in rat at 1 mg/kg, iv; type: ADME, organism-based
Summary of the method: (§1)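 Rat pharmacokinetics: iv dose 1 mg/kg; po dose 1 or 2 mg/kg depending on compound. AUC taken over 0–8 h. Unbound parameters calculated using plasma free fraction.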

[2] = biological target: Sodium channel protein type 5 subunit alpha (Homo sapiens, UniProt Q14524); test: Binding affinity to Nav1.5 (unknown origin) at 10 uM
Summary of the method: (§2)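 Selectivity screen at 10 µM across CEREP and internal target panels. Readout is percent binding, with 50% as the threshold.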

[3] = test system: Rattus norvegicus; test: Toxicity in chronic constriction injury Sprague-Dawley rat model of neuropathic pain assessed as behavioral changes at 10 to 100 mg/kg, po; type: organism-based; details: in vivo
[4] = test system: Rattus norvegicus; test: Toxicity in sciatic nerve ligation Sprague-Dawley rat model of neuropathic pain assessed as behavioral changes at 10 to 100 mg/kg, po; type: organism-based; details: in vivo
[5] = […] plasma clearance in rat at 1 mg/kg, iv; type: ADME, organism-based; details: read-out: CL free (converted); summary of the method: as §1
[6] = Half life in rat at 1 mg/kg, iv; type: ADME, organism-based; details: in vivo; summary of the method: as §1
[7] = biological target: T1, Transient receptor potential cation channel subfamily V member 3 (Homo sapiens) (UniProt Q8NET8); test: Binding affinity to TRPV3 (unknown origin) at 10 uM
T1 sequence (whole entry): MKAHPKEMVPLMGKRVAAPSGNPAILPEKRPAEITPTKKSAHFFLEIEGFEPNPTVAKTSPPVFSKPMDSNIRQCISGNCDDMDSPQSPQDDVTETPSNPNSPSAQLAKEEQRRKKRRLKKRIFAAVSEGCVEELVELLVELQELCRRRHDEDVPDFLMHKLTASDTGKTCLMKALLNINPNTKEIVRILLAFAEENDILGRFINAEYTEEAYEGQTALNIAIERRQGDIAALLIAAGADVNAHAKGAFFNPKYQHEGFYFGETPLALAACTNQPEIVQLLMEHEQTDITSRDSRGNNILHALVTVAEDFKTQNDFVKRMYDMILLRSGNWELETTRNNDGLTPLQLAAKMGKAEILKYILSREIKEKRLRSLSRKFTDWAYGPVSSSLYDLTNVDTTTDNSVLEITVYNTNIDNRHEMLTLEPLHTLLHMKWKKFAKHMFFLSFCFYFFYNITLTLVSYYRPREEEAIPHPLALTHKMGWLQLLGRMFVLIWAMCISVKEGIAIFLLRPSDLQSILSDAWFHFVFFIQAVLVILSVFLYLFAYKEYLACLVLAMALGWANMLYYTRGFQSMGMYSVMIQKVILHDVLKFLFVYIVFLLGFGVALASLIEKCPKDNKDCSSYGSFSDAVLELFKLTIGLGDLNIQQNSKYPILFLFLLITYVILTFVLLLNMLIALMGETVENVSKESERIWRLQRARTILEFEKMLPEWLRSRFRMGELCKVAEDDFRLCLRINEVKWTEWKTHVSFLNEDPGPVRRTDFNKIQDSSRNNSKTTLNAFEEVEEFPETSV

[8] = test system: Rattus norvegicus; test: Toxicity in chronic constriction injury Sprague-Dawley rat model of neuropathic pain assessed as overt impairments at 10 to 100 mg/kg, po; type: organism-based; details: in vivo
[9] = biological target: T2, Transient receptor potential cation channel subfamily V member 3 (Homo sapiens, UniProt Q8NET8); test: (§3) Antagonist activity at human TRPV3 expressed in recombinant HEK293 cells assessed as inhibition of 2-APB induced calcium flux by FLIPR analysis; type: cell-based
T2 sequence (Q8NET8 whole entry): T1 sequence (whole entry)
Summary of the method: (§4)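 HEK293 cells stably expressing human TRPV3 (I25V variant), plated the day before in DMEM + 10% FBS at 37 °C, 5% CO2. Calcium 4 dye loaded in Ca/Mg-free HEPES D-PBS pH 7.4 for 1–2 h at room temperature. Compound dilutions added with 3 min baseline, then 2-APB at 60 µM final; Ca2+ flux read 3 min on FLIPR. Kb from at least duplicates, averaged across independent runs.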

[10] = biological target: T1, Transient receptor potential cation channel subfamily V member 3 (Homo sapiens); test: as §3; type: cell-based; summary of the method: as §4
[11] = organism: Rattus norvegicus; test: Cardiotoxicity in rat assessed as increase in mean arterial pressure; type: toxicity, organism-based, Artery; details: in vivo
[12] = test system: Rattus norvegicus; test: Antiallodynic activity in Sprague-Dawley rat reserpine model of central pain assessed as increase in reserpine induced muscle pressure threshold at 10 to 100 mg/kg, po measured at 1 hr post dosing; type: functional, organism-based
[13] = biological target: T3, Nuclear receptor subfamily 1 group I member 2 (Homo sapiens, UniProt O75469); test: Activation of human PXR; type: ADME; details: human
T3 sequence (O75469 whole entry): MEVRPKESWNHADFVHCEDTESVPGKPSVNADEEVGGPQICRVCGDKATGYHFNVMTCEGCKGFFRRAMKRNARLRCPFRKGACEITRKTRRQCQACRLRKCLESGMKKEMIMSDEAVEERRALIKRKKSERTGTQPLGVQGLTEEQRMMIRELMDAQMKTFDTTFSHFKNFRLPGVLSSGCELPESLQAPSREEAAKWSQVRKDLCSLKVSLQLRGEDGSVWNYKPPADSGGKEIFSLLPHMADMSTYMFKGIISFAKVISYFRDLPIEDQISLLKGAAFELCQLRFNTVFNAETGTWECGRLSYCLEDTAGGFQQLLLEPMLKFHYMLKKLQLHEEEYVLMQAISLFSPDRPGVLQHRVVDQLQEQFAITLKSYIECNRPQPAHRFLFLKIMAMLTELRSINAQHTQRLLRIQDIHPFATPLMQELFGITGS

[14] = test system: Rattus norvegicus; test: Toxicity in sciatic nerve ligation Sprague-Dawley rat model of neuropathic pain assessed as overt impairments at 10 to 100 mg/kg, po; type: organism-based; details: in vivo
[15] = biological target: Sodium channel protein type 10 subunit alpha (Homo sapiens) (UniProt Q9Y5Y9); test: Binding affinity to Nav1.8 (unknown origin) at 10 uM; summary of the method: as §2
[16] = biological target: T1, Transient receptor potential cation channel subfamily V member 3 (Homo sapiens); test: Antagonist activity at human TRPV3 expressed in recombinant HEK293 cells assessed as free plasma level adjusted concentration for inhibition of 2-APB induced calcium flux by FLIPR analysis; type: cell-based
Summary of the method: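 FLIPR Kb from the 2-APB (60 µM final) Ca2+ flux assay in human TRPV3 HEK293 cells, converted to an unbound value using the measured free fraction in plasma.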

[17] = test system: Rattus norvegicus; test: Unbound AUC(0 to 8 hrs) in rat at 2 mg/kg, po; type: ADME, organism-based; details: in vivo; summary of the method: as §1
[18] = test system: Liver microsome; test: Unbound intrinsic clearance in human liver microsomes after 5 hrs by LC-MS/MS analysis; type: ADME
Summary of the method: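 Microsomal stability run in an automated high-throughput plate format. Intrinsic clearance corrected for nonspecific microsomal binding using measured unbound fraction (fu,mic), reported as unbound Clint in L/h/kg.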

[19] = biological target: Voltage-dependent L-type calcium channel subunit alpha-1C (Homo sapiens, UniProt Q13936); test: Binding affinity to Cav1.2 (unknown origin) at 10 uM; summary of the method: as §2
[20] = biological target: Transient receptor potential cation channel subfamily V member 1 (Homo sapiens) (UniProt Q8NER1); test: Binding affinity to TRPV1 (unknown origin) at 10 uM; summary of the method: as §2
[21] = biological target: T2, Transient receptor potential cation channel subfamily V member 3; test: Antagonist activity at human TRPV3 expressed in recombinant HEK293 cells assessed as inhibition of 2-APB induced currents by patch-clamp electrophysiological assay; type: cell-based
[22] = biological target: Voltage-dependent T-type calcium channel subunit alpha-1H (Homo sapiens) (UniProt O95180); test: Binding affinity to Cav3.2 (unknown origin) at 10 uM; summary of the method: as §2
[23] = biological target: Voltage-gated inwardly rectifying potassium channel KCNH2 (Homo sapiens, UniProt Q12809); test: Binding affinity to human ERG at 10 uM; summary of the method: as §2

Chain of Voltage-dependent L-type calcium channel subunit alpha-1C (Q13936 whole entry): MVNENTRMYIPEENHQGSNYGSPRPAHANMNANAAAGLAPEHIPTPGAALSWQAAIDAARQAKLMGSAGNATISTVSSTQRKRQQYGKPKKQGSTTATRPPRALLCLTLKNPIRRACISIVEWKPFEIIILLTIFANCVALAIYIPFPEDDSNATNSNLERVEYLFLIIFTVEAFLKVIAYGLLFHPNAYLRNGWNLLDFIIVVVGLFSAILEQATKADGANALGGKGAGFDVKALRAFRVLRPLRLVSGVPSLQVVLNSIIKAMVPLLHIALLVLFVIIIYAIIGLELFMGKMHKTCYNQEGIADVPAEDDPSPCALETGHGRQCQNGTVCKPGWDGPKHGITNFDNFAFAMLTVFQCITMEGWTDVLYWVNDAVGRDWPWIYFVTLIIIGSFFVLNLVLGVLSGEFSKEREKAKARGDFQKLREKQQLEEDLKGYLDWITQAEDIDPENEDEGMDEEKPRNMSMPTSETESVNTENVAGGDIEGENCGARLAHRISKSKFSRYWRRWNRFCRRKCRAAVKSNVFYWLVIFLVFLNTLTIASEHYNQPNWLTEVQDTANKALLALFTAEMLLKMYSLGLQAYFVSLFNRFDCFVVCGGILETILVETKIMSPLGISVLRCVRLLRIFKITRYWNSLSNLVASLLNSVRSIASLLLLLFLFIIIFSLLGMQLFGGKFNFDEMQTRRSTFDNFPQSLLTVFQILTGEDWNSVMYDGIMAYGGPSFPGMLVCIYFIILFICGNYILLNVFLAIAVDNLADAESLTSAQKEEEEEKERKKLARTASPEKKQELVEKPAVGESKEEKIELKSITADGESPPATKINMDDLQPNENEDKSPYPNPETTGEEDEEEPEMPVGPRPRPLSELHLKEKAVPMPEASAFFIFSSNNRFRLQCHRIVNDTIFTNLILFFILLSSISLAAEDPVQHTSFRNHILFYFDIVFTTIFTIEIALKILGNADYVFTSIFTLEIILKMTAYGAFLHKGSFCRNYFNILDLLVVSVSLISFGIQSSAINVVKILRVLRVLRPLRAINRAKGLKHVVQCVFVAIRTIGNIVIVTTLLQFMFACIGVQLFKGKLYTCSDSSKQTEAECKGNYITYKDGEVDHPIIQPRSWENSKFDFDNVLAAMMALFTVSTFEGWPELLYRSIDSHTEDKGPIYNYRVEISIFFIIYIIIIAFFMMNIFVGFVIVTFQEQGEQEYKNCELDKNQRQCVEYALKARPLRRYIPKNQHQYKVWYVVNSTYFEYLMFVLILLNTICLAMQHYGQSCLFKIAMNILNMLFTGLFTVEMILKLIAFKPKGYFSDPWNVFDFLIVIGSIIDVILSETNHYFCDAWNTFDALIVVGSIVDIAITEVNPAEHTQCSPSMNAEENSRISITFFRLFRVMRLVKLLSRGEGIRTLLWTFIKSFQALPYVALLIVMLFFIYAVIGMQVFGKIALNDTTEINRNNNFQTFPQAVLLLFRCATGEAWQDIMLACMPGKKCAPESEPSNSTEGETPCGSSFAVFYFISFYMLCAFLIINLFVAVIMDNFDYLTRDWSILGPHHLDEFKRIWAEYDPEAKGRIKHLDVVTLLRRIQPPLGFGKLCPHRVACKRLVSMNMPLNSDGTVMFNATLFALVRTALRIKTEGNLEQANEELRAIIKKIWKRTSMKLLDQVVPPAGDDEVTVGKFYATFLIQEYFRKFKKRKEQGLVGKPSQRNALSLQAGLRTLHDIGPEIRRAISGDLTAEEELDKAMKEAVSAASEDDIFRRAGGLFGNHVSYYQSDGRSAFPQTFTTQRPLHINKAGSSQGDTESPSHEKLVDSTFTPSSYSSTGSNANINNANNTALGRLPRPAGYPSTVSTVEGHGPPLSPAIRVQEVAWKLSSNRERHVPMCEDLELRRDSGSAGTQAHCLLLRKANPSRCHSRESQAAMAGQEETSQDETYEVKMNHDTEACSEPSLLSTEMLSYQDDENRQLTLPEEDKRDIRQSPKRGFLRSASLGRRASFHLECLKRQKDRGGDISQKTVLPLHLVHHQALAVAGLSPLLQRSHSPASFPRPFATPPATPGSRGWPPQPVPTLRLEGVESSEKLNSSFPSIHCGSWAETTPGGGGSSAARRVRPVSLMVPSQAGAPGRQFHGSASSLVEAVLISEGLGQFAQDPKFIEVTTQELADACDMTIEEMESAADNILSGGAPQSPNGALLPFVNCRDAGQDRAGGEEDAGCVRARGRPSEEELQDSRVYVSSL
Chain of Transient receptor potential cation channel subfamily V member 1 (Homo sapiens) (Q8NER1 whole entry): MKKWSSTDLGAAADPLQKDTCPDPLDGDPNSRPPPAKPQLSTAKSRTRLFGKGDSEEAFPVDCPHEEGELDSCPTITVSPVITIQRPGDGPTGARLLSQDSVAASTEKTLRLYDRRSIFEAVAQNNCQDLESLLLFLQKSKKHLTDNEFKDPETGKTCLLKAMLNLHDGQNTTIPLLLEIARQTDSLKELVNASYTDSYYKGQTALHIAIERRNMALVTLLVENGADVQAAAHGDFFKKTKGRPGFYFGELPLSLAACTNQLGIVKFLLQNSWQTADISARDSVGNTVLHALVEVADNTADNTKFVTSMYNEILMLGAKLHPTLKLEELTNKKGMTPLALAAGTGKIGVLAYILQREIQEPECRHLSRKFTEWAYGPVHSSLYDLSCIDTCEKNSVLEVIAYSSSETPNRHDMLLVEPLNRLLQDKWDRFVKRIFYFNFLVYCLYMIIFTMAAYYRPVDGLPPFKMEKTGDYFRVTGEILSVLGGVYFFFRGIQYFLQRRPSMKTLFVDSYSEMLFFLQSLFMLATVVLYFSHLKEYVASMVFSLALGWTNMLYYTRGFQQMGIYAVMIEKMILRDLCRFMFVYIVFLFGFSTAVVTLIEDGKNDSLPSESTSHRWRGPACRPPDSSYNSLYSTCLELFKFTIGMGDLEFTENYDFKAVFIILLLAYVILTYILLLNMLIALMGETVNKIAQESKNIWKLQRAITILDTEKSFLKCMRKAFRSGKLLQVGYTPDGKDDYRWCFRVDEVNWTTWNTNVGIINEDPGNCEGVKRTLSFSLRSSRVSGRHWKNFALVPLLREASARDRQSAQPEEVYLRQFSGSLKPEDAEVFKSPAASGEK
Chain of Sodium channel protein type 10 subunit alpha (Homo sapiens) (Q9Y5Y9 whole entry, looked up): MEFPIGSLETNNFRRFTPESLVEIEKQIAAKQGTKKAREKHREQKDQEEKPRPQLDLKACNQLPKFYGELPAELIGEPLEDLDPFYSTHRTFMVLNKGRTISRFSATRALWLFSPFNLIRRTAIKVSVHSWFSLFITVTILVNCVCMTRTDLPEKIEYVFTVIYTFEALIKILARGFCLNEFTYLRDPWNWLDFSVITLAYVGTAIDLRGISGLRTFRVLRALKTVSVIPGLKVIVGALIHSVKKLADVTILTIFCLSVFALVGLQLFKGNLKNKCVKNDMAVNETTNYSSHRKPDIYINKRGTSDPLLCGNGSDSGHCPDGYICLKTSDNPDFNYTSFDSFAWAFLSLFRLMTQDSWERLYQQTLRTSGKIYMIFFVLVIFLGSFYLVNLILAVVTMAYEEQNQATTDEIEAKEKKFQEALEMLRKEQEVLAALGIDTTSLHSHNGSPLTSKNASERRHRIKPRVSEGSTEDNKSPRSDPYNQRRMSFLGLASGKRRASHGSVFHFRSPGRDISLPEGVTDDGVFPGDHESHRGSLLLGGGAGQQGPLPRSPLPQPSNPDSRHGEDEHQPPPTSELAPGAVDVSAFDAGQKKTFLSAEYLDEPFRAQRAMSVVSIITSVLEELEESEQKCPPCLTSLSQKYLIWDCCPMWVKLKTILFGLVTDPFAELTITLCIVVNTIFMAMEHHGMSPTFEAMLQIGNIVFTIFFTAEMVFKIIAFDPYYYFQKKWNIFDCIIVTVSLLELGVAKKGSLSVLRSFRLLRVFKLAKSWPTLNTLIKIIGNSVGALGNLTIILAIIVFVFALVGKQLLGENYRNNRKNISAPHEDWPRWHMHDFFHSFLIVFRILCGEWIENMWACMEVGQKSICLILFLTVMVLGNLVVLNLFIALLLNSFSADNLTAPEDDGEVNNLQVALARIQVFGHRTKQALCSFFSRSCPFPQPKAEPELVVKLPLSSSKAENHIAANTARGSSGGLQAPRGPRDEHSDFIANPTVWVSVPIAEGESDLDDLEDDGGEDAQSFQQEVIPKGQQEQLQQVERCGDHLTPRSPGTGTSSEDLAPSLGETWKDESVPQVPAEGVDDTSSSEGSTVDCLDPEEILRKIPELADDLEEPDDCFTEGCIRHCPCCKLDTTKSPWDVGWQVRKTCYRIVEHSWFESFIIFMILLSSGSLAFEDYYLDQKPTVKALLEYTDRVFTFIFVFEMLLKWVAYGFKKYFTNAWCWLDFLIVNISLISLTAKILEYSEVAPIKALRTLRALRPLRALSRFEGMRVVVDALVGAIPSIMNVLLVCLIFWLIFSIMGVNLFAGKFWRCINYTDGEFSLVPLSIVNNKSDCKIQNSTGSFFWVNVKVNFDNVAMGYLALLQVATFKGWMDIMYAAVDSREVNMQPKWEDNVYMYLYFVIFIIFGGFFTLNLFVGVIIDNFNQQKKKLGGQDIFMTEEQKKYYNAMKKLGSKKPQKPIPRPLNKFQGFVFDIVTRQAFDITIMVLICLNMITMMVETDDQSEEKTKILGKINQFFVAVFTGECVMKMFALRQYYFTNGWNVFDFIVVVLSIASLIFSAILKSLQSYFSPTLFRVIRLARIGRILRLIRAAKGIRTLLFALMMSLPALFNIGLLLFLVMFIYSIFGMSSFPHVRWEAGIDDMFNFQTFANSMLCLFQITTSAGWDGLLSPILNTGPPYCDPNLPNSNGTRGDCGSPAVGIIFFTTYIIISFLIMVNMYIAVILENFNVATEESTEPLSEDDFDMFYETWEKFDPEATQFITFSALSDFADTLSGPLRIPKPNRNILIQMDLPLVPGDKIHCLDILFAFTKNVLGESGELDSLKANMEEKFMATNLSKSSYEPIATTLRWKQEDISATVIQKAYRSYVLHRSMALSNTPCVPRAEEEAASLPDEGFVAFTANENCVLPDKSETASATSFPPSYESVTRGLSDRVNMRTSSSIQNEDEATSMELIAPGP

C[C@]1(O)C[C@](c2cc(C(F)(F)F)ccn2)([C@H](O)c2ccccn2)C1 (mixture of isomers)
clearance [1]: 26.7 mL/min/kg | Activity [2]: < 50% | Activity [3]: Non-toxic | Activity [4]: Non-toxic | clearance [5]: 41.7 mL/min/kg | half-life [6]: 30 min | Activity [7]: > 50% | Activity [8]: Non-toxic | IC50 [9]: 930 nM | Kb [10]: 560 nM | Activity [11]: Non-toxic | Activity [12]: Dose-dependent effect | Activity [13]: Not Active | Activity [14]: Non-toxic | Activity [15]: < 50% | Kb [16]: 620 nM | fAUC [17]: 0.24 µg·h/mL | CL free [18]: 2 L/h/kg | Activity [19]: < 50% | Activity [20]: < 50% | IC50 [21]: 380 nM | Activity [22]: < 50% | Activity [23]: < 50%
